In ChEMBL document CHEMBL2311288, “Discovery of liver-targeted inhibitors of stearoyl-CoA desaturase (SCD1)” (Bioorg Med Chem Lett, 2013):

Legend:
Acyl-CoA desaturase 1 = molecular target: T1, Acyl-CoA desaturase 1 (Rattus norvegicus, UniProt P07308); assay: Inhibition of rat SCD1 by rat microsomal assay
T1 sequence (P07308 whole entry): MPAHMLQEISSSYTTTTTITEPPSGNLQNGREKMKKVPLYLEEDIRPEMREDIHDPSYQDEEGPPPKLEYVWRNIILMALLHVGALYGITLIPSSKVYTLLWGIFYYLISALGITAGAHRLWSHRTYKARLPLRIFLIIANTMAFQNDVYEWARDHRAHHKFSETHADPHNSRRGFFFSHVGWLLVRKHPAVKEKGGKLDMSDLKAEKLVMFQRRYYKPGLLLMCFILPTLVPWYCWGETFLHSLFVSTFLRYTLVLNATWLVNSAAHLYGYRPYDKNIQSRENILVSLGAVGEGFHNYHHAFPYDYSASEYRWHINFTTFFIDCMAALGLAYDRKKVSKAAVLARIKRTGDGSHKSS
Method in brief: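 Microsomal desaturase activity was measured in 100 mM Tris HCl pH 7.3 with 2 mM NADH and [9,10-3H]stearoyl-CoA for 15 min at room temperature. The reaction was stopped on ice with trichloroacetic acid, then passed through activated charcoal, and tritium in the filtrate was counted. Compounds were tested in 2% DMSO final. Percent inhibition = (total−sample)/(total−blank)×100, with the blank set by 10⁻⁴ M of a standard inhibitor.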

[1] = Cmax in rat at 10 mg/kg; type: ADME, organism-based; parameters: dose 10 mg/kg; conditions: in vivo
Method in brief: (§1)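 Rats were given a single 10 mg/kg dose. Plasma exposure (AUC, Cmax) was determined, and drug concentrations in plasma, brain and liver were measured at 6 h post-dose. The liver/plasma ratio was taken from the 6 h levels.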

Rattus norvegicus = assay: AUC in rat at 10 mg/kg; type: ADME, organism-based, Plasma; parameters: dose 10 mg/kg; conditions: in vivo; method in brief: as §1
[2] = Drug level in liver in rat at 10 mg/kg measured after 6 hrs; type: ADME, organism-based; parameters: dose 10 mg/kg; conditions: read-out: Drug uptake; method in brief: as §1
[3] = Ratio of drug level in liver to plasma of rat at 10 mg/kg measured after 6 hrs; type: ADME, organism-based; parameters: dose 10 mg/kg; method in brief: as §1
[4] = Plasma concentration in rat at 10 mg/kg measured after 6 hrs; type: ADME, organism-based; parameters: dose 10 mg/kg; method in brief: as §1

Row | SMILES | IC50 (Acyl-CoA desaturase 1) [nM] | also measured
1 | CC(C)(C)c1ccc(CN2CCC3(CCN(C(=O)CNC(=O)c4ccco4)CC3)Oc3ccccc32)cc1 | 19 | –
2 | CC(C)(C)c1ccc(CN2CCC3(CCN(c4ccc(C(=O)NCCC5CC5)nn4)CC3)Oc3ccccc32)cc1 | 40 | –
3 | O=C(NCC(=O)N1CCC2(CC1)CCN(Cc1cccc(C(F)(F)F)c1)c1ccccc1O2)c1ccco1 | 380 | –
4 | CC(C)(C)c1ccc(CC(=O)N2CCC3(CC2)CCN(CC#N)c2ccccc2O3)cc1 | 440 | –
5 | O=C(NCCC1CC1)c1ccc(N2CCC3(CC2)CCN(Cc2cccc(C(F)(F)F)c2)c2ccccc2O3)nc1 | 12 | Cmax [1]: 45 ng/g; AUC (Rattus norvegicus): 23 ng·h/g; concentration at 6 h [2]: < 10 ng/g
6 | CC(=O)NCC(=O)N1CCC2(CC1)CCN(CCc1ccc(C(C)C)cc1)c1ccccc1O2 | 42 | Kp at 6 h [3]: 17; Cmax [1]: 875 ng/g; AUC (Rattus norvegicus): 2608 ng·h/g; concentration at 6 h [4]: 100 ng/g; concentration at 6 h [2]: 1660 ng/g
7 | CC(=O)NCC(=O)N1CCC2(CC1)CCN(c1ccccc1)c1ccccc1O2 | > 10000 | –
8 | CCCN1CCC2(CCN(C(=O)CNC(C)=O)CC2)Oc2ccccc21 | > 10000 | –
9 | CCc1ccccc1CN1CCC2(CCN(C(=O)CNC(C)=O)CC2)Oc2ccccc21 | 430 | –
10 | CC(=O)NCC(=O)N1CCC2(CC1)CCN(Cc1ccccc1)c1ccccc1O2 | 1200 | –
11 | O=C(NCCC1CC1)c1ccc(N2CCC3(CC2)CCN(Cc2cccc(C(F)(F)F)c2)c2ccccc2O3)nn1 | 4 | Cmax [1]: 209 ng/g; AUC (Rattus norvegicus): 105 ng·h/g; concentration at 6 h [2]: < 10 ng/g

Second part, led by results:

Row | IC50 (Acyl-CoA desaturase 1) [nM] | SMILES | also measured
12 | 830 | CC(=O)NCC(=O)N1CCC2(CC1)CCN(Cc1cccc(Cl)c1)c1ccccc1O2 | –
13 | 680 | CC(=O)NCC(=O)N1CCC2(CC1)CCN(Cc1cccc(OC(F)(F)F)c1)c1ccccc1O2 | –
14 | 10 | NC(=O)c1ccc(N2CCC3(CC2)CCN(Cc2cccc(C(F)(F)F)c2)c2ccccc2O3)nn1 | –
15 | 4700 | O=C(O)c1ccc(N2CCC3(CC2)CCN(Cc2cccc(C(F)(F)F)c2)c2ccccc2O3)nn1 | –
16 | 11.7 | Cc1c(C(=O)Nc2ccn(C)n2)ncn1Cc1cccc(C(F)(F)F)c1 | –
17 | 261 | O=C(CO)Nc1ccc2ncn(Cc3ccc(Cl)c(Cl)c3)c(=O)c2c1 | –
18 | > 10000 | CC(=O)NCC(=O)N1CCC2(CC1)CCN(Cc1ccc(Cl)cc1)c1ccccc1O2 | –
19 | 3 | NC(=O)c1cnc(N2CCC3(CC2)CCN(Cc2cccc(C(F)(F)F)c2)c2ccccc2O3)s1 | Cmax [1]: 45 ng/g; AUC (Rattus norvegicus): 58 ng·h/g; concentration at 6 h [2]: < 10 ng/g
20 | 1200 | CC(=O)NCC(=O)N1CCC2(CC1)CCN(Cc1ccccc1Cl)c1ccccc1O2 | –
21 | 1500 | CC(C)(C)c1ccc(CN2CCC3(CCN(C(=O)CNC(=O)c4cccnc4)CC3)Oc3ccccc32)cc1 | Kp at 6 h [3]: 13; Cmax [1]: 169 ng/g; AUC (Rattus norvegicus): 341 ng·h/g; concentration at 6 h [4]: 18 ng/g; concentration at 6 h [2]: 232 ng/g
22 | 130 | CCCNC(=O)c1ccc(N2CCC3(CC2)CCN(Cc2cccc(C(F)(F)F)c2)c2ccccc2O3)nn1 | –
